Data taken from ChEMBL document CHEMBL4715736, “Identification of anticancer agents based on the thieno[2,3-b]pyridine and 1H-pyrazole molecular scaffolds” (2016).

What was measured:
Assay type in all cases: functional
NCI/ADR-RES = assay: Growth inhibition of human NCI/ADR-RES cells incubated for 48 hrs by sulforhodamine B assay
Method in brief: (§1)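 NCI60 panel at the NCI Developmental Therapeutics Program. Only compounds active in the 10 µM screen went to dose-response testing. GI50, the concentration giving 50% of maximal inhibition of proliferation, and TGI, the concentration giving total growth inhibition, were derived from the dose-response curves.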

CAKI-1 = assay: Growth inhibition of human CAKI-1 cells incubated for 48 hrs by sulforhodamine B assay
Method in brief: (§2)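 NCI Developmental Therapeutics Program NCI60 panel. Compounds that were active in the 10 µM one-dose screen went on to dose–response testing. Growth at each concentration is expressed relative to untreated control (100%). GI50 (concentration giving 50% of maximal inhibition of proliferation) and TGI (concentration giving total growth inhibition) were derived from the curves.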

LOX IMVI [1] = assay: Growth inhibition of human LOX IMVI cells assessed as cell growth at 0.1 uM incubated for 48 hrs by sulforhodamine B assay relative to control; details: read-out: Activity
LOX IMVI [2] = assay: Growth inhibition of human LOX IMVI cells assessed as cell growth at 0.01 uM incubated for 48 hrs by sulforhodamine B assay relative to control; details: read-out: Activity
SF-295 = assay: Growth inhibition of human SF-295 cells assessed as cell growth at 100 uM incubated for 48 hrs by sulforhodamine B assay relative to control; details: read-out: Activity
NCI-H522 [3] = assay: Growth inhibition of human NCI-H522 cells assessed as cell growth at 0.01 uM incubated for 48 hrs by sulforhodamine B assay relative to control; details: read-out: Activity
PC-3 [4] = assay: Growth inhibition of human PC-3 cells assessed as cell growth at 1 uM incubated for 48 hrs by sulforhodamine B assay relative to control; details: read-out: Activity
HCT-15 = assay: Growth inhibition of human HCT-15 cells assessed as cell growth at 0.01 uM incubated for 48 hrs by sulforhodamine B assay relative to control; details: read-out: Activity
SK-MEL-5 [5] = assay: Growth inhibition of human SK-MEL-5 cells incubated for 48 hrs by sulforhodamine B assay
Method in brief: (§3)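 NCI DTP 60-line human tumour panel. Dose-response curves were run only for ligands active in the initial 10 µM screen. GI50 (concentration giving 50% of maximal inhibition of proliferation) and TGI (concentration giving total growth inhibition) were derived from these curves.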

U-251 = assay: Growth inhibition of human U-251 cells assessed as cell growth at 0.1 uM incubated for 48 hrs by sulforhodamine B assay relative to control; details: read-out: Activity
M14 = assay: Growth inhibition of human M14 cells assessed as cell growth at 0.1 uM incubated for 48 hrs by sulforhodamine B assay relative to control; details: read-out: Activity
NCI-H522 [6] = assay: Growth inhibition of human NCI-H522 cells incubated for 48 hrs by sulforhodamine B assay; method in brief: as §1
MDA-MB-468 = assay: Growth inhibition of human MDA-MB-468 cells incubated for 48 hrs by sulforhodamine B assay; method in brief: as §1
MOLT-4 [7] = assay: Growth inhibition of human MOLT-4 cells assessed as cell growth at 1 uM incubated for 48 hrs by sulforhodamine B assay relative to control; details: read-out: Activity
MCF7 [8] = assay: Growth inhibition of human MCF7 cells assessed as cell growth at 1 uM incubated for 48 hrs by sulforhodamine B assay relative to control; details: read-out: Activity
T47D = assay: Growth inhibition of human T47D cells incubated for 48 hrs by sulforhodamine B assay; method in brief: as §3
NCI-H23 = assay: Growth inhibition of human NCI-H23 cells assessed as cell growth at 0.1 uM incubated for 48 hrs by sulforhodamine B assay relative to control; details: read-out: Activity
SK-OV-3 = assay: Growth inhibition of human SK-OV-3 cells assessed as cell growth at 1 uM incubated for 48 hrs by sulforhodamine B assay relative to control; details: read-out: Activity
SR [9] = assay: Growth inhibition of human SR cells assessed as cell growth at 0.1 uM incubated for 48 hrs by sulforhodamine B assay relative to control; details: read-out: Activity
NCI-H226 = assay: Growth inhibition of human NCI-H226 cells assessed as cell growth at 1 uM incubated for 48 hrs by sulforhodamine B assay relative to control; details: read-out: Activity
OVCAR-3 = assay: Growth inhibition of human OVCAR-3 cells assessed as cell growth at 1 uM incubated for 48 hrs by sulforhodamine B assay relative to control; details: read-out: Activity
SF-539 = assay: Growth inhibition of human SF-539 cells assessed as cell growth at 1 uM incubated for 48 hrs by sulforhodamine B assay relative to control; details: read-out: Activity
Hs-578T = assay: Growth inhibition of human Hs-578T cells assessed as cell growth at 100 uM incubated for 48 hrs by sulforhodamine B assay relative to control; details: read-out: Activity
A549 = assay: Growth inhibition of human A549/ATCC cells assessed as cell growth at 1 uM incubated for 48 hrs by sulforhodamine B assay relative to control; details: read-out: Activity; method in brief: as §2
KM12 = assay: Growth inhibition of human KM12 cells assessed as cell growth at 100 uM incubated for 48 hrs by sulforhodamine B assay relative to control; details: read-out: Activity
HCT-116 = assay: Growth inhibition of human HCT-116 cells incubated for 48 hrs by sulforhodamine B assay; method in brief: as §1
MOLT-4 [10] = assay: Growth inhibition of human MOLT-4 cells assessed as cell growth at 0.1 uM incubated for 48 hrs by sulforhodamine B assay relative to control; details: read-out: Activity
PC-3 [11] = assay: Growth inhibition of human PC-3 cells assessed as cell growth at 0.1 uM incubated for 48 hrs by sulforhodamine B assay relative to control; details: read-out: Activity
SR [12] = assay: Growth inhibition of human SR cells assessed as cell growth at 100 uM incubated for 48 hrs by sulforhodamine B assay relative to control; details: read-out: Activity
UO-31 = assay: Growth inhibition of human UO-31 cells assessed as cell growth at 1 uM incubated for 48 hrs by sulforhodamine B assay relative to control; details: read-out: Activity
NCI-H322M = assay: Growth inhibition of human NCI-H322M cells assessed as cell growth at 0.1 uM incubated for 48 hrs by sulforhodamine B assay relative to control; details: read-out: Activity
MCF7 [13] = assay: Growth inhibition of human MCF7 cells assessed as cell growth at 0.01 uM incubated for 48 hrs by sulforhodamine B assay relative to control; details: read-out: Activity
HT-29 = assay: Growth inhibition of human HT-29 cells assessed as cell growth at 1 uM incubated for 48 hrs by sulforhodamine B assay relative to control; details: read-out: Activity
SK-MEL-5 [14] = assay: Growth inhibition of human SK-MEL-5 cells assessed as cell growth at 0.01 uM incubated for 48 hrs by sulforhodamine B assay relative to control; details: read-out: Activity
SNB-75 = assay: Growth inhibition of human SNB-75 cells assessed as cell growth at 0.1 uM incubated for 48 hrs by sulforhodamine B assay relative to control; details: read-out: Activity
[15] = read-out: LC50 (the source's name)

How did the GI50 (NCI/ADR-RES) turn out when Nc1c(C(=O)Nc2ccccc2)sc2nc3c(cc12)CN(Cc1ccccc1)CC3 was run?
Its GI50 is 16.3 µM.

What about the TGI (NCI/ADR-RES) of the same compound?
Its TGI is greater than 100 µM.

What about the CC50 (NCI/ADR-RES; [15]) of the same compound?
Its CC50 is greater than 100 µM.

And the GI50 (CAKI-1)?
The GI50 was 19.7 µM.

And the TGI (CAKI-1)?
The TGI was greater than 100 µM.

What about the CC50 (CAKI-1; [15]) of the same compound?
The CC50 was greater than 100 µM.

And the growth at 0.1 µM (LOX IMVI [1])?
Its growth at 0.1 µM is 102%.

What about the growth at 0.01 µM (LOX IMVI [2]) of the same compound?
The growth at 0.01 µM was 94%.

What about the growth at 100 µM (SF-295) of the same compound?
The growth at 100 µM was 12%.

And the growth at 0.01 µM (NCI-H522 [3])?
Its growth at 0.01 µM is 89%.

What about the growth at 1 µM (PC-3 [4]) of the same compound?
Its growth at 1 µM is 89%.

And the growth at 0.01 µM (HCT-15)?
The growth at 0.01 µM was 102%.

And the GI50 (SK-MEL-5 [5])?
The GI50 was 9.58 µM.

And the LC50 (SK-MEL-5 [5])?
The LC50 was greater than 100 µM.

What about the TGI (SK-MEL-5 [5]) of the same compound?
The TGI was greater than 100 µM.

And the growth at 0.1 µM (U-251)?
The growth at 0.1 µM was 98%.

And the growth at 0.1 µM (M14)?
The growth at 0.1 µM was 91%.

What about the GI50 (NCI-H522 [6]) of the same compound?
Its GI50 is 32.5 µM.

What about the LC50 (NCI-H522 [6]) of the same compound?
Its LC50 is greater than 100 µM.

And the TGI (NCI-H522 [6])?
Its TGI is greater than 100 µM.

What about the GI50 (MDA-MB-468) of the same compound?
The GI50 was 17 µM.

And the TGI (MDA-MB-468)?
The TGI was greater than 100 µM.

What about the CC50 (MDA-MB-468; [15]) of the same compound?
Its CC50 is greater than 100 µM.

And the growth at 1 µM (MOLT-4 [7])?
Its growth at 1 µM is 97%.

What about the growth at 1 µM (MCF7 [8]) of the same compound?
The growth at 1 µM was 82%.

What about the GI50 (T47D) of the same compound?
Its GI50 is 16.2 µM.

What about the TGI (T47D) of the same compound?
Its TGI is greater than 100 µM.

And the CC50 (T47D; [15])?
The CC50 was greater than 100 µM.

And the growth at 0.1 µM (NCI-H23)?
The growth at 0.1 µM was 101%.

What about the growth at 1 µM (SK-OV-3) of the same compound?
The growth at 1 µM was 96%.

And the growth at 0.1 µM (SR [9])?
Its growth at 0.1 µM is 91%.

What about the growth at 1 µM (NCI-H226) of the same compound?
Its growth at 1 µM is 92%.

And the growth at 1 µM (OVCAR-3)?
Its growth at 1 µM is 100%.

What about the growth at 1 µM (SF-539) of the same compound?
Its growth at 1 µM is 83%.

What about the growth at 100 µM (Hs-578T) of the same compound?
The growth at 100 µM was -6%.

And the growth at 1 µM (A549)?
Its growth at 1 µM is 88%.

What about the growth at 100 µM (KM12) of the same compound?
Its growth at 100 µM is 25%.

And the GI50 (HCT-116)?
The GI50 was 11 µM.

And the LC50 (concentration killing 50% of cells) (HCT-116)?
The LC50 (concentration killing 50% of cells) was greater than 100 µM.

What about the TGI (HCT-116) of the same compound?
The TGI was greater than 100 µM.

And the growth at 0.1 µM (MOLT-4 [10])?
The growth at 0.1 µM was 95%.

And the growth at 0.1 µM (PC-3 [11])?
Its growth at 0.1 µM is 91%.

And the growth at 100 µM (SR [12])?
The growth at 100 µM was 19%.

And the growth at 1 µM (UO-31)?
Its growth at 1 µM is 83%.

What about the growth at 0.1 µM (NCI-H322M) of the same compound?
The growth at 0.1 µM was 93%.

And the growth at 0.01 µM (MCF7 [13])?
Its growth at 0.01 µM is 93%.

What about the growth at 1 µM (HT-29) of the same compound?
The growth at 1 µM was 101%.

And the growth at 0.01 µM (SK-MEL-5 [14])?
The growth at 0.01 µM was 104%.

And the growth at 0.1 µM (SNB-75)?
The growth at 0.1 µM was 83%.
